From publication PMC2947842 (Bioorganic & medicinal chemistry, 2010) come the findings set out here.

Positions of bridges follow the written chain, without caps; N, C: chain ends. Non-standard residues stand in square brackets, D forms with d. Residues, ends and D or L forms follow the SMILES beside them.

The subject of the assay is B16/F1 melanoma cells. Nature of the assay: Clonogenic cytotoxicity. The class given is cell-based, murine. The conditions noted are these: 0.1 μM peptide, 3 h incubation at 37 °C, colonies after 6 days. The gist of the method: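 B16/F1 cells seeded at 200 cells/well and exposed for 3 h at 37 °C in culture medium to 0.1 μM test peptide, comparator peptides, or medium alone. Washed twice with PBS and regrown in medium for 6 days. Fixed in methanol:glacial acetic acid (3:1), hematoxylin-stained, and scored by microscope; colonies over 50 cells counted as survivors. Survival normalized to untreated (100%). Unpaired Student t-test, p<0.05.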

“[Cys^3,4,10, D-Phe^7, Arg^11]α-MSH3-13 [(Arg^11)CCMSH]”: the “Decrease in clonogenic survival in comparison with the untreated group” value is given as 11%.
`CC(C)[C@H](NC(=O)[C@@H]1CCCN1C(=O)[C@H](CCCNC(=N)N)NC(=O)[C@H](CS)NC(=O)[C@H](Cc1c[nH]c2ccccc12)NC(=O)[C@H](CCCNC(=N)N)NC(=O)[C@@H](Cc1ccccc1)NC(=O)[C@H](Cc1c[nH]cn1)NC(=O)[C@H](CCC(=O)O)NC(=O)[C@H](CS)NC(=O)[C@H](CS)NC(=O)[C@H](CCCNC(=N)N)NC(=O)[C@@H]1CC(=O)N[C@@H](CCCNC(=N)N)C(=O)NCC(=O)N[C@@H](CC(=O)O)C(=O)N[C@H](Cc2ccc(O)cc2)C(=O)N1)C(N)=O` [RGD-Arg-(Arg^11)CCMSH] (RGD[dY]DRCCEH[dF]RWCRPV-NH2; lactam N-5; C-terminus assumed): the “Decrease in clonogenic survival in comparison with the untreated group” value was 62%.
